Reference: PMC9176367 (Journal of medicinal chemistry, 2022)

Experiments:
[1] = system: MRGPRX1; details: NIH MLPCN; cited from earlier work
[2] = biological target: T1, human MRGPRX1 (Homo sapiens, UniProt Q96LB2); assay type: cell-based; details: MRGPRX1 PAM potency
Outline: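 Stable human MRGPRX1 HEK293 cells seeded at 25,000/well and grown 2 days. Loaded with 2 μM Fluo-4 AM plus 1% Trypan Red in HBSS for 50 min at 37°C, then 10 min at room temperature. Serial HBSS dilutions of test compound added with EC20 BAM8–22; FLIPR read for 2 min as max–min fluorescence. […] Mean ± SEM, ≥3 experiments in quadruplicate.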

[3] = Metabolite identification in human liver microsomes; assay type: in vitro ADME; details: 60 min
[4] = system: naïve MRGPRX1 mice; assay: Open field test in naïve MRGPRX1 mice; assay type: in vivo; details: 100 mg/kg, po, compared to pre-drug
[5] = system: naïve MRGPRX1 mice; assay: Rotarod test in naïve MRGPRX1 mice; assay type: in vivo; details: 100 mg/kg, po, vs vehicle-treated group and pre-treatment values
[6] = system: humanized MRGPRX1 mice; assay type: in vivo; details: 100 mg/kg oral, 0–1 hour post-drug
[7] = system: panel of 44 selected targets (Eurofins Cerep SafetyScreen 44); assay: Off-target panel of 44 selected targets; details: at 10 μM
[8] = biological target: T2, MRGPRX2 (Homo sapiens, UniProt Q96LB1); assay type: cell-based
T2 sequence (Q96LB1 1-330): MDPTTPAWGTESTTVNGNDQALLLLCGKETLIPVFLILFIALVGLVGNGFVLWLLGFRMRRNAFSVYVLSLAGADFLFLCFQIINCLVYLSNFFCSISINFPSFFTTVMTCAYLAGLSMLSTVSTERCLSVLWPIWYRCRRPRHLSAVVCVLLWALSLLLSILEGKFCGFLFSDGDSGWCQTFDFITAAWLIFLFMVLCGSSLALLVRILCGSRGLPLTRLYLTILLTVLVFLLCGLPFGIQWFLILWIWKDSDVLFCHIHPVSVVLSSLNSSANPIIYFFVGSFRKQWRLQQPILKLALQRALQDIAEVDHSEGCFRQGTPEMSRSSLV

[9] = biological target: T1, human MRGPRX1; assay: MRGPRX1 intrinsic agonist activity in the absence of BAM8–22; assay type: cell-based; details: at concentrations up to 100 μM in the absence of BAM8–22
Outline: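 Same stable human MRGPRX1 HEK293 FLIPR format: 25,000 cells/well for 2 days, then 2 μM Fluo-4 AM with 1% Trypan Red in HBSS for 50 min at 37°C and 10 min at room temperature. Serially diluted test compound added in HBSS alone, with HBSS as negative control and BAM8–22 as positive control. Max–min fluorescence recorded over 2 min.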

[10] = biological target: hERG channel (Homo sapiens, UniProt Q12809); assay: hERG channel in Eurofins Cerep SafetyScreen 44; details: at 10 μM
Chain of hERG channel (Q12809 whole entry): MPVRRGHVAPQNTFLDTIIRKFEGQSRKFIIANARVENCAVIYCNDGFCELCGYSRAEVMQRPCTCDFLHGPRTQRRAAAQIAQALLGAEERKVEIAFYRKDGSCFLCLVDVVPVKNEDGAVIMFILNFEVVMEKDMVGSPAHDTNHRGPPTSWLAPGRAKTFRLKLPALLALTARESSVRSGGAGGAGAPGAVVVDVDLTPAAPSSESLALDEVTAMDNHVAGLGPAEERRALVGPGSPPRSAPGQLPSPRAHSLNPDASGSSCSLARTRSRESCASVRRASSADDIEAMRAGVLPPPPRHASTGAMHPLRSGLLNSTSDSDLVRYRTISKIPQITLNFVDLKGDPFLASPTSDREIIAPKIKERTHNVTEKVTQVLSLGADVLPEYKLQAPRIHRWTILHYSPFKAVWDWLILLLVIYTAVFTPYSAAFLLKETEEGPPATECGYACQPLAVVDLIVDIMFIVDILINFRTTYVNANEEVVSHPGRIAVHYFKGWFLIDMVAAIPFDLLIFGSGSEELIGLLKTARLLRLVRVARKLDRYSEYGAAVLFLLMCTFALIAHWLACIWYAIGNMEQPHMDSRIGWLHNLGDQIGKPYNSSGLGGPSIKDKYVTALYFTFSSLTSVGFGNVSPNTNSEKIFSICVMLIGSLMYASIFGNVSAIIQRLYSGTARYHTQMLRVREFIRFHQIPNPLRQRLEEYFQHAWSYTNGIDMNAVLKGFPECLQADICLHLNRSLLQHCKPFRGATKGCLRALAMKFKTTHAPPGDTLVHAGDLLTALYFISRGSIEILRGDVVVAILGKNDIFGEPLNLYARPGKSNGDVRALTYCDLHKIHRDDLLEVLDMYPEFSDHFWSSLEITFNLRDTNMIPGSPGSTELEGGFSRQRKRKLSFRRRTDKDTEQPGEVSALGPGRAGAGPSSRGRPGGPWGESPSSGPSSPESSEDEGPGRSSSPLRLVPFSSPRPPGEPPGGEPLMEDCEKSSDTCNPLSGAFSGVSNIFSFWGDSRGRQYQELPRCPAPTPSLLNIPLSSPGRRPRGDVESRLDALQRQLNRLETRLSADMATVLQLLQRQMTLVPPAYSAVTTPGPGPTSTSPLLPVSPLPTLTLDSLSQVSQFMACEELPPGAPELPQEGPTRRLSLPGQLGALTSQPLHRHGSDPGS

[11] = system: humanized MRGPRX1 mice; assay: Sciatic nerve chronic constriction injury; assay type: in vivo; details: 100 mg/kg, po
Outline: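 Humanized MRGPRX1 mice of both sexes (2–3 months, 20–30 g) under 2% isoflurane; left sciatic nerve loosely ligated with three sutures proximal to the branching point. Test compound given at 100 mg/kg po, vehicle as control. Hargreaves heat paw withdrawal latency measured before and after dosing on days 12 and 26 post-CCI (n=4–5/group). Two-way mixed-model ANOVA with Bonferroni; mean + SD.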

[12] = In vivo pharmacokinetics in mice after oral administration; details: for Kp: male, CD-1, mouse, po, 100 mg/kg, Tissue-to-plasma ratio (by AUC)
Outline: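 Male CD1 mice (25–30 g, n=3) dosed by oral gavage at 100 mg/kg in 5% dimethylacetamide/10% Cremophor EL/10% Tween80/25% PEG400/50% water. Killed at 0.25–6 h; cardiac blood taken to plasma, spinal cord and brain flash-frozen. Acetonitrile extraction with losartan internal standard, then LC/MS/MS. Calibration 0.01–10 nmol/mL in naïve matrix, 1/x-weighted linear regression.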

[13] = system: MRGPRX1; details: cited from earlier work
[14] = spinal cord, 100 mg/kg po (table)

T1 sequence (Q96LB2 whole entry): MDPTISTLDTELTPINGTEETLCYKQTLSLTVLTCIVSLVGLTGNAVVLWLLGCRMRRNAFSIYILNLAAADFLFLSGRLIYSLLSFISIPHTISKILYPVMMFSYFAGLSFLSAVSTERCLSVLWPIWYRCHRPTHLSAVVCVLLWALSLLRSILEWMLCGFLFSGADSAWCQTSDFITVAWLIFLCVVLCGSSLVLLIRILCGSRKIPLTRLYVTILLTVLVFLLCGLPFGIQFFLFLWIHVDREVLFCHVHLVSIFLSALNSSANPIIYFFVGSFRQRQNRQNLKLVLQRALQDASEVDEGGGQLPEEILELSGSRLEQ

In the case of `Cc1ccccc1Oc1ncnc2sccc12` [Compound 1b, 4-(o-Tolyloxy)thieno[2,3-d]pyrimidine], the “allosteric MRGPRX1 activator activity” value [1] is listed as “active allosteric MRGPRX1 activator”.
For `Cc1sc2ncnc(Oc3ccccc3)c2c1C` [Compound 1c, 5,6-Dimethyl-4-phenoxythieno[2,3-d]pyrimidine], the “fold loss in potency compared to 1b” value [2] was 4 fold.
In the case of `Cc1sc2ncnc(Oc3ccccc3F)c2c1C` [Compound 1f, 4-(2-Fluorophenoxy)-5,6-dimethylthieno[2,3-d]pyrimidine], the major metabolite identification [3] is reported as “insertion of an oxygen atom into the parent compound”.
For `CC(C)(C)c1sc2ncnc(Oc3ccccc3OC(F)(F)F)c2c1-c1ccc(Cl)c(Cl)c1` [Compound 1t, 6-tert-butyl-5-(3,4-dichlorophenyl)-4-(2-(trifluoromethoxy)phenoxy)thieno[2,3-d]pyrimidine], the “exploratory performance in the open field test” value [4] was “neither compound 1t (100 mg/kg, po) nor vehicle significantly impaired exploratory performance”, the “performance on the rotarod test” value [5] was “no difference in performance on the rotarod test” and the “itch side effects (spontaneous scratch bouts)” value [6] was “lack of spontaneous scratch bouts”. For the same compound, the overt adverse effects ([6]; compared to vehicle) was “no overt adverse effects”, the “inhibition of 5 of the 44 targets” value [7] was 50−64% and the “selectivity for MRGPRX1 over MRGPRX2” value [8] was “at least 50 fold”. For the same compound, the “MRGPRX2 PAM activity” value ([8]; at 5 μM, in presence of EC20 concentration of C48/80) was “no MRGPRX2 PAM activity”, the intrinsic agonist activity [9] was “no intrinsic agonist activity” and the “inhibition of hERG channel” value [10] was “more than 50%”. For the same compound, the “ipsilateral paw withdrawal latency (PWL) to radiant heat” value ([11]; 1 and 2 hours post-drug on day 12 post-injury) was “significantly increased ipsilateral PWLs from pre-drug level”, the “ipsilateral paw withdrawal latency (PWL) to radiant heat” value ([11]; 2 hours post-drug on day 26 post-injury) was “significantly increased ipsilateral PWLs from pre-drug level” and the “contralateral hind paw PWL” value ([11]; after drug treatment) was “no significant change of PWLs”. For the same compound, the “Cmax in the spinal cord relative to the EC50 value” ([12]; 100 mg/kg po) was “more than 40 fold”, the Cmax ([12]; brain, 100 mg/kg po) was 0.82 ± 0.05 nmol·h/g and the Kp ([12]; brain/plasma, brain, 100 mg/kg po) was 0.022. For the same compound, the Kp ([12]; spinal cord/plasma, spinal cord, 100 mg/kg po) was 0.127, the AUC0-last [12, 14] was 13.79 ± 0.14 nmol·h/g and the Cmax [12, 14] was 4.60 ± 0.60 nmol·h/g.
In the case of `CCOc1ccccc1NC(=O)c1ccccc1NS(=O)(=O)C1CC1` [ML382, 2-[(Cyclopropylsulfonyl)amino]-N-(2-ethoxyphenyl)benzamide], the “pain hypersensitivity after injury” value ([13]; intrathecal injection) is listed as “inhibit pain hypersensitivity after injury” and the itch side effects ([13]; systemic administration) is listed as “did not elicit itch side effects”.
